# Reference: ChEMBL document CHEMBL3745659, “Synthesis and Characterization of 4,11-Diaminoanthra[2,3-b]furan-5,10-diones: Tumor Cell Apoptosis through tNOX-Modulated NAD(+)/NADH Ratio and SIRT1” (J Med Chem, 2015)
# pIC50: −log10 of the molar value. Active and inactive are the calls of the source. No cut-off for these calls is given here.
# Experiments:
# HeLa = assay: Antiproliferative activity against human HeLa cells after 72 hrs by MTT assay; assay type: functional, cell-based
# [1] = Antiproliferative activity against human K562/4 cells after 72 hrs by MTT assay; assay type: functional, cell-based; settings: K562/4, 72 h
# [2] = molecular target: T1, NAD-dependent protein deacetylase sirtuin-1 (Homo sapiens, UniProt Q96EB6); assay: Inhibition of human recombinant SIRT1 deacetylase activity using Arg-His-Lys-Lys(epsilon-acetyl)-AMC as substrate incubated for 45 mins by fluorescence analysis
# T1 sequence (Q96EB6 whole entry): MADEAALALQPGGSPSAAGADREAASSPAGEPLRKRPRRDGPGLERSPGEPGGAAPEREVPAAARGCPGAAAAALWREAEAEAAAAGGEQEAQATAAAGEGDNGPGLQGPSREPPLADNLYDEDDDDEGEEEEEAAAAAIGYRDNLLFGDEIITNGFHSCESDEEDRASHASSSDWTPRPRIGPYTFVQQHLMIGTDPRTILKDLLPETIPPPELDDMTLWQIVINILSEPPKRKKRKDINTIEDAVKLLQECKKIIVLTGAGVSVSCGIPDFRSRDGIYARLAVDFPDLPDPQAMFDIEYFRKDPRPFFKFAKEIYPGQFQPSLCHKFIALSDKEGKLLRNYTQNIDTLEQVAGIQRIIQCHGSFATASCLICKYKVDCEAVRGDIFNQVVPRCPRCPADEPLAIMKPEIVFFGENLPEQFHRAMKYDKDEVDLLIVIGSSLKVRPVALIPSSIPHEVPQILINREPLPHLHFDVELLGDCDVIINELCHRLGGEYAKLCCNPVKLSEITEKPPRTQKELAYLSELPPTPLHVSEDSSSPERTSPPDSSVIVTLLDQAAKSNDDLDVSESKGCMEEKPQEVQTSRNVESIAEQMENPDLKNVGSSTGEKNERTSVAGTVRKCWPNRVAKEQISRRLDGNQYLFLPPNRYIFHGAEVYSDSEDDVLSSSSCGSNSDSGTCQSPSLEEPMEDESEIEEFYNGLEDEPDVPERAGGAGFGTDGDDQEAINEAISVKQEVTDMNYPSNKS
# [3] = molecular target: T2, DNA topoisomerase 1 (Homo sapiens) (UniProt P11387); assay: Inhibition of Top1 (unknown origin)-mediated relaxation of pBR322 DNA at 2.5 uM incubated for 30 mins by ethidium bromide staining-based gel electrophoresis assay
# T2 sequence (whole entry): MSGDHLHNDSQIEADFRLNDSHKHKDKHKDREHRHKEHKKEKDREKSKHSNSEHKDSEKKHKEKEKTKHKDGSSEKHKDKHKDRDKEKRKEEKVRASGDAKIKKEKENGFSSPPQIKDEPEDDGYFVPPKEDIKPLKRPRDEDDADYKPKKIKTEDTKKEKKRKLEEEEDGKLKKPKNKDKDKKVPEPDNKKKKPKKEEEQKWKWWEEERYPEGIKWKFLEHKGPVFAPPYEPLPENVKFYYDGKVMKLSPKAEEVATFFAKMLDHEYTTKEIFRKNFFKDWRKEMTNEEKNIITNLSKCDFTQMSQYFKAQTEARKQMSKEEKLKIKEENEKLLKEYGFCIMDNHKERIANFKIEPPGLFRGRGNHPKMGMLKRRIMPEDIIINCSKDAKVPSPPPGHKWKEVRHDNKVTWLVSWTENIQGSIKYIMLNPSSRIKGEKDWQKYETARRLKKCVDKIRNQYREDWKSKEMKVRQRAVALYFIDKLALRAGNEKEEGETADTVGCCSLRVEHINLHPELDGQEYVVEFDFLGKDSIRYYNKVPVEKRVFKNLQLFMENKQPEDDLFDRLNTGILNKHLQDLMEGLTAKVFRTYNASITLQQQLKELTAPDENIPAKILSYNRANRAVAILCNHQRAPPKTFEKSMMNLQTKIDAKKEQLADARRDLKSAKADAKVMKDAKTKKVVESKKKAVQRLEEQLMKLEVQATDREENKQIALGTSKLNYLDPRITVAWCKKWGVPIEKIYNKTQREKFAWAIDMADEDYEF
# Outline: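 Supercoiled pBR322 plasmid treated with Top1 without drug or with compound at 0.5, 2.5 or 10 µM; camptothecin as reference; relaxation assessed by gel electrophoresis.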
# AGS [4] = assay: Induction of apoptosis in human AGS cells assessed as late apoptotic cells at 0.1 uM after 24 hrs by annexin V-FITC staining-based flow cytometric analysis (Rvb=0.3%); assay type: functional
# Outline: (§1)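 AGS cells exposed to compound for 24 h; Annexin V-FITC staining and flow cytometry used to give percentage of apoptotic cells; mean ± S.E. from at least three independent experiments.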
# AGS [5] = assay: Induction of apoptosis in human AGS cells assessed as early apoptotic cells at 0.05 uM after 24 hrs by annexin V-FITC staining-based flow cytometric analysis (Rvb=7.2%); assay type: functional; outline: as §1
# AGS [6] = assay: Induction of apoptosis in human AGS cells assessed as early apoptotic cells at 1 uM after 24 hrs by annexin V-FITC staining-based flow cytometric analysis (Rvb=7.2%); assay type: functional; outline: as §1
# AGS [7] = assay: Upregulation of caspase3-directed PARP cleavage in human AGS cells at 5 uM after 24 hrs by Western blot analysis; assay type: functional, cell-based
# AGS [8] = assay: Upregulation of acetylated p53 level in human AGS cells at 1 and 5 uM after 24 hrs by Western blot analysis; assay type: functional, cell-based
# AGS [9] = assay: […] in human AGS cells assessed as downregulation of N-Cad after 24 hrs by Western blot analysis; assay type: functional, cell-based
# AGS [10] = assay: […] in human AGS cells assessed as downregulation of beta-catenin after 24 hrs by Western blot analysis; assay type: functional, cell-based
# [11] = molecular target: T3, Ecto-NOX disulfide-thiol exchanger 2 (Homo sapiens) (UniProt Q16206); assay: Inhibition of tNOX in human AGS cells assessed as decrease in intracellular NAD+/NADH ratio in human AGS cells at 5 uM incubated for 5 mins
# T3 sequence (whole entry): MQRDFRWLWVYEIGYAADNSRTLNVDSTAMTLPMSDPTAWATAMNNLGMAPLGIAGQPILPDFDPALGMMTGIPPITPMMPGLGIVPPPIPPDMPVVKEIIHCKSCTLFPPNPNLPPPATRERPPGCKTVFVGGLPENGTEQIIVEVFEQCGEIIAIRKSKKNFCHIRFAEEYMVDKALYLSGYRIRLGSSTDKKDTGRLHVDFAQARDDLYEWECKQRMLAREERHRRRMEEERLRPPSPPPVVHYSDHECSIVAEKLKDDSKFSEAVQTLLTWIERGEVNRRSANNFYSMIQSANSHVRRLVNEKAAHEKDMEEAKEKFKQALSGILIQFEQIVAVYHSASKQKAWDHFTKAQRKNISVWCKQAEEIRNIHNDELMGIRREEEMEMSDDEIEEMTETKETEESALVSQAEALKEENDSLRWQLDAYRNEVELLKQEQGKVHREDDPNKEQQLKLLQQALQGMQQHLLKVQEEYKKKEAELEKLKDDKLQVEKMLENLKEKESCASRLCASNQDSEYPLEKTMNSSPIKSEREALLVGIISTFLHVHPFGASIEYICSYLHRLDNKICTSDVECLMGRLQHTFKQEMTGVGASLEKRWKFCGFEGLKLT
smiles,measurement,setting,value
CNCCNc1c2c(c(NCCNC)c3occc13)C(=O)c1ccccc1C2=O,pIC50,HeLa,6.77
same,pIC50,[1],6.82
same,pIC50,[2],5.41
same,inhibition,[3],Active
same,Activity,AGS [4],1.5%
same,Activity,AGS [5],13%
same,Activity,AGS [6],21.6%
same,Activity,AGS [7],Active
same,Activity,AGS [8],Active
same,Activity,AGS [9],Active
same,Activity,AGS [10],Active
same,inhibition,[11],Active
